From ChEMBL document CHEMBL5303300, “EUbOPEN Chemogenomics Library - Multiplex” (2023)
“And” between values parts separate entries of the source, which are not always exact repeats. Identical values can stand only once.

Legend:
Fibroblast = test: Multiplex assay against human fibroblast; assay type: toxicity, cell-based; conditions: number of replicates 2
How it was run: (§1)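 On a CQ1 microscope at 37°C and 5% CO2, live cells were imaged after compound addition. They had been stained at seeding with Hoechst33342, BioTracker Green Microtubule Cytoskeleton Dye, MitoTracker Red and Annexin V Alexa Fluor 680. CellPathfinder machine-learning gating assigned cells to Hoechst high-intensity objects or normal cells, normal cells to healthy, pyknosed or fragmented nuclei, and pyknosed cells to mitotic or apoptotic. Tubulin, mitochondrial-mass and membrane-permeability phenotypes are per cents of healthy-nucleus cells.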

HEK-293T = test: Multiplex assay against HEK293T; assay type: toxicity, cell-based; conditions: human, number of replicates 2; how it was run: as §1
[1] = 12 h, 1 µM, compound concentration 1 uM
[2] = 12 h, 10 µM, compound concentration 10 uM
[3] = 24 h, 1 µM, compound concentration 1 uM
[4] = 24 h, 10 µM, compound concentration 10 uM
[5] = 48 h, 1 µM, compound concentration 1 uM
[6] = 48 h, 10 µM, compound concentration 10 uM

## Cn1c(Nc2c(Cl)cccc2Cl)nc2ccc3nc[nH]c(=O)c3c21
Fibroblast; [1]
  Population Apoptotic (%): 43% and 47%
  Population Fragmented Nuclei (%): 10% and 5%
  Population Healthy Nuclei (%): 56% and 67%
  Population Hoechst High Intensity Objects (%): 0%
  Population Membrane Permeable-Phenotype (%): 10% and 6%
  Population Mitochondria Different-Phenotype (%): 1% and 2%
  Population Mitotic Cells (%): 56% and 52%
  Population Normal (%): 100%
  Population Pyknosed Nuclei (%): 32% and 26%
  Population Tubulin-Different-Phenotype (%): 11% and 14%
  Total Cell Count: 169 and 189
Fibroblast; [2]
  Population Apoptotic (%): 40% and 37%
  Population Fragmented Nuclei (%): 8% and 17%
  Population Healthy Nuclei (%): 62% and 69%
  Population Hoechst High Intensity Objects (%): 0%
  Population Membrane Permeable-Phenotype (%): 10% and 5%
  Population Mitochondria Different-Phenotype (%): 4% and 3%
  Population Mitotic Cells (%): 59% and 62%
  Population Normal (%): 100%
  Population Pyknosed Nuclei (%): 28% and 12%
  Population Tubulin-Different-Phenotype (%): 18% and 23%
  Total Cell Count: 156 and 195
Fibroblast; [3]
  Population Apoptotic (%): 53% and 47%
  Population Fragmented Nuclei (%): 8% and 10%
  Population Healthy Nuclei (%): 54% and 57%
  Population Hoechst High Intensity Objects (%): 0%
  Population Membrane Permeable-Phenotype (%): 12% and 11%
  Population Mitochondria Different-Phenotype (%): 1% and 3%
  Population Mitotic Cells (%): 46% and 52%
  Population Normal (%): 100%
  Population Pyknosed Nuclei (%): 36% and 32%
  Population Tubulin-Different-Phenotype (%): 10% and 18%
  Total Cell Count: 152 and 202
Fibroblast; [4]
  Population Apoptotic (%): 43% and 41%
  Population Fragmented Nuclei (%): 16% and 14%
  Population Healthy Nuclei (%): 54% and 72%
  Population Hoechst High Intensity Objects (%): 0%
  Population Membrane Permeable-Phenotype (%): 9% and 6%
  Population Mitochondria Different-Phenotype (%): 3% and 1%
  Population Mitotic Cells (%): 56% and 58%
  Population Normal (%): 100%
  Population Pyknosed Nuclei (%): 28% and 13%
  Population Tubulin-Different-Phenotype (%): 19% and 11%
  Total Cell Count: 152 and 183
Fibroblast; [5]
  Population Apoptotic (%): 59% and 61%
  Population Fragmented Nuclei (%): 15% and 14%
  Population Healthy Nuclei (%): 55% and 62%
  Population Hoechst High Intensity Objects (%): 2% and 0%
  Population Membrane Permeable-Phenotype (%): 17% and 10%
  Population Mitochondria Different-Phenotype (%): 2%
  Population Mitotic Cells (%): 40% and 38%
  Population Normal (%): 97% and 100%
  Population Pyknosed Nuclei (%): 29% and 23%
  Population Tubulin-Different-Phenotype (%): 17% and 13%
  Total Cell Count: 128 and 187
Fibroblast; [6]
  Population Apoptotic (%): 94% and 87%
  Population Fragmented Nuclei (%): 18%
  Population Healthy Nuclei (%): 26% and 35%
  Population Hoechst High Intensity Objects (%): 0%
  Population Mitochondria Different-Phenotype (%): 0%
  Population Mitotic Cells (%): 5% and 12%
  Population Normal (%): 100%
  Population Pyknosed Nuclei (%): 54% and 46%
  Population Tubulin-Different-Phenotype (%): 37% and 16%
  Total Cell Count: 131 and 170
HEK-293T; [1]
  Population Apoptotic (%): 65% and 53%
  Population Fragmented Nuclei (%): 4% and 5%
  Population Healthy Nuclei (%): 77% and 80%
  Population Hoechst High Intensity Objects (%): 16% and 8%
  Population Membrane Permeable-Phenotype (%): 5% and 2%
  Population Mitochondria Different-Phenotype (%): 17% and 11%
  Population Mitotic Cells (%): 34% and 46%
  Population Normal (%): 84% and 91%
  Population Pyknosed Nuclei (%): 18% and 14%
  Population Tubulin-Different-Phenotype (%): 41% and 37%
  Total Cell Count: 450 and 596
HEK-293T; [2]
  Population Apoptotic (%): 29% and 35%
  Population Fragmented Nuclei (%): 1%
  Population Healthy Nuclei (%): 81% and 86%
  Population Hoechst High Intensity Objects (%): 4% and 5%
  Population Membrane Permeable-Phenotype (%): 1% and 2%
  Population Mitochondria Different-Phenotype (%): 17% and 12%
  Population Mitotic Cells (%): 70% and 64%
  Population Normal (%): 95% and 94%
  Population Pyknosed Nuclei (%): 16% and 11%
  Population Tubulin-Different-Phenotype (%): 40% and 36%
  Total Cell Count: 676 and 839
HEK-293T; [3]
  Population Apoptotic (%): 72% and 39%
  Population Fragmented Nuclei (%): 7% and 10%
  Population Healthy Nuclei (%): 78% and 79%
  Population Hoechst High Intensity Objects (%): 10% and 7%
  Population Membrane Permeable-Phenotype (%): 2%
